Source: PubChem (several laboratories)
A selection: hits, their analogues and other compounds. The true share with any hit is near 1.3%.
Diaph inh CS – diaphorase inhibitors and chemical oxidizers, primary screen, counter-screen for diaphorase-coupled primary assays, biochemical, uHTS, resorufin fluorescence; 0.69% of 190,000 active; diaphorase resazurin-to-resorufin fluorescence, NADH, 16 min; bacterial (C. kluyveri) enzyme, not human; inhibition, % at 20 µM; AID 1217, 2008;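 active = primary screen inhibition at 20 µM above a set limit, cut at about 50% in these data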;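 also: plate controls were DMSO with full reaction for no effect and wells lacking NADH for full effect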
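Benchmarks: positive control wells lacking NADH, neutral wells with DMSO only. System: bacterial diaphorase enzyme (C. kluyveri). Input: 0.14 U/mL diaphorase, enzyme working solution. Detection: resorufin fluorescence, excitation 544 nm, emission 590 nm. Times: 16-min room-temperature incubation before reading.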
PfG6PD inh – PfG6PD enzyme inhibitors, primary screen, biochemical, fluorescence intensity, uHTS; PfGluPho enzyme, NADPH resazurin-diaphorase fluorescence; inhibition, % at 20 µM; 0.78% of 350,000 active; AID 504690, 2011;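 active = inhibition reaching at least a set limit at 20 µM in the primary screen, cut at about 59% in these data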;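 also: 0% = DMSO wells with substrate and 100% = DMSO wells lacking glucose-6-phosphate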
Tb hexokinase – Trypanosoma brucei hexokinase 1 inhibitors, primary screen, biochemical, G6PDH-coupled NADH absorbance, MLSCN library | inhibition, % at 10 µM | AID 1430, 2008 | recombinant TbHK1, G6PDH-coupled NADH A340 | 0.11% of 220,000 active;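 active = inhibition of 50% or more in the single-dose primary screen; inactive = inhibition below 50%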
G6PDH counter – L. mesenteroides G6PDH inhibitors, counter-screen for G6PDH-coupled screening assays, biochemical, Leuconostoc mesenteroides enzyme; glucose-6-phosphate dehydrogenase [Leuconostoc mesenteroides]; inhibition, % at 5 µM; AID 1020, 2008; 0.12% of 200,000 active; Purified L. mesenteroides G6PDH, diaphorase/resazurin coupled fluorescence, 45 min; in the data active = inhibition above about 50%
HKDC1 inhibitor – HKDC1 hexokinase inhibitors, primary screen, biochemical, fluorescence, uHTS; Q2TB90; recombinant HKDC1, G6PDH/diaphorase resazurin coupled fluorescence; inhibition, % at 20 µM; 0.16% of 340,000 active;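 active = inhibition above about 35% when tested at 20 µM, limit read from the data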;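 also: plate controls were DMSO wells with enzyme for no effect and DMSO wells lacking enzyme for full effect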
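Assay system: recombinant HKDC1 hexokinase; detection: coupled resazurin fluorescence, excitation 525 nm, emission 613 nm; benchmarks: DMSO-plus-enzyme-mix negative control, buffer-substituted positive control; compound dosing: single 20 µM dose; schedule: 90 min at room temperature in dark; also added: glucose plus 1 mM ATP as hexokinase substrates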
Diaph act CS – compounds boosting diaphorase resazurin reduction – biochemical, uHTS, resorufin fluorescence, counter-screen for diaphorase-coupled primary assays, primary screen | Diaphorase/resazurin coupled assay, 16 min; active compounds read high; 1 = vehicle wells, 0 = NADH-free wells | activation factor at 20 µM | 0.005% of 190,000 active;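 active = diaphorase activity raised at least twofold by the compound at 20 µM; inactive = activation factor below 2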
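System – purified diaphorase enzyme from Clostridium kluyveri · Input – enzyme 0.07 U/mL final · Also added – final NADH 0.114 mM, resazurin 0.1 mM · Measured by – fluorescence of resorufin, 544 nm excitation, 590 nm emission · Timing – 16 min enzyme reaction, ambient temperature · Measure – resorufin increase flagging diaphorase activators or reducers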
* marks the source's active call; other numbers are inactive results; · = no result given.

SMILES	Diaph inh CS	PfG6PD inh	Tb hexokinase	G6PDH counter	HKDC1 inhibitor	Diaph act CS
O=C(CNc1cccc(Br)c1)Nc1ccc(S(=O)(=O)N2CCCCC2)cc1	·	33	·	·	·	·
COC(=O)c1cccc(NS(=O)(=O)c2cccs2)c1C	6	-4	6	-8	-9	0.9
O=C(CN1CCN(c2ccc(Cl)cc2)CC1)NCc1ccccc1	86*	-9	-7	2	-4	0.1
C#Cc1ccc([C@H]2C=C(C(=O)N3CCN(Cc4ccc5c(c4)OCO5)CC3)O[C@@H](OCC)[C@@H]2CCCO)cc1	55*	20	-20	7	0	0.4
CN(C)/C=C1\Oc2ccc3ccccc3c2C1=O	70*	30	-18	34	12	0.3
O=C1C(=O)N(c2cccc(Cl)c2)C(c2ccccc2[N+](=O)[O-])/C1=C(\O)c1ccccc1 (stereo not given)	15	34	-13	1	-3	0.9
O=C(OCC(=O)C12CC3CC(CC(C3)C1)C2)c1ccc(O)cc1O	·	2	·	·	-5	·
S=C(Nc1ccccc1)Nc1nc2ccccc2n1CCOc1ccccc1	9	3	-8	0	-32	0.9
COCc1cc(C)nc(NC2CCCCC2)c1C#N	-13	-8	-5	1	1	1.1
O=C(N/N=C/c1ccccc1Cl)c1nc2ccc([N+](=O)[O-])cc2c(=O)[nH]1	58*	-3	3	2	6	0.4
COc1ccc(CCNC(=O)C2CCN(S(=O)(=O)N3CC(C)CC(C)C3)CC2)cc1OC (stereo not given)	9	-10	53*	-6	-3	0.9
CN(C(=O)c1ccoc1)c1ccc2ccccc2c1	·	2	·	·	1	·
CCN(CC(=O)Nc1ccc(OC)cc1)C(=O)c1ccccc1Sc1ccccc1C#N	·	11	·	·	-3	·
O=c1c2c([N+](=O)[O-])cc([N+](=O)[O-])cc2sn1-c1ccc(Br)cc1	67*	121*	92*	-4	7	0.3
CCN1C(=O)c2cccc3c(S(=O)(=O)Nc4ccccc4OC)ccc1c23	51*	-30	29	0	4	0.5
N#Cc1ccc(OCC(=O)NCC2COc3ccccc3O2)cc1 (stereo not given)	·	4	·	·	-4	·
O=c1c2c3nc4ccccc4nc3n(-c3ccc4c(c3)OCCO4)c2ncn1C1CCCC1	26	5	·	5	48*	0.7
O=C1C(=O)N(c2ccccc2)C(c2ccccc2[N+](=O)[O-])/C1=C(\O)c1ccccc1 (stereo not given)	51*	10	-24	13	1	0.5
O=[N+]([O-])c1ccc(S(=O)(=O)N2CCN=C2SCc2cccnc2)cc1	9	-18	-1	4	3	0.9
CCc1nn2c(=O)cc(COc3ccc(/C=C4\C(=N)N5N=C(CC(C)C)SC5=NC4=O)cc3)nc2s1	·	-23	-31	·	22	·
CCOC(=O)c1cn(-c2c(Cl)cccc2Cl)c2cc(Cl)c([N+](=O)[O-])cc2c1=O	52*	-11	-11	0	-10	0.5
O=C1C=C(c2n[nH]nc2-c2ccccc2)C[C@@H](c2ccc(F)cc2)C1	·	15	·	·	·	·
O=C(O)COn1c(-c2ccccc2)nc2ccc([N+](=O)[O-])cc21	50*	57	-24	14	7	0.5
CC(C)(C)C(=O)CN1C2=NCCCN2c2ccccc21	·	-2	·	·	-10	·
CCOc1ccc(Oc2ccccc2NC(=O)CCc2nc3ccccc3c(=O)[nH]2)cc1	·	8	·	·	·	·
O=C1OCC2OC(O)C(O)C(O)C2OC(=O)c2cc(O)c(O)c(O)c2-c2c(O)c(O)c3oc(=O)c4c(c(O)c(O)c5oc(=O)c2c3c54)-c2c1cc(O)c(O)c2O (stereo not given)	·	·	54*	·	·	·
O=C(CSc1ncnc2c1nnn2-c1ccc(F)cc1)NCc1ccco1	6	-7	1	5	-4	0.9
